5-HT1A blocker – antagonists of human 5-HT1a serotonin receptor; hit rate 0.68% among 62,000; inhibition, % at 10 µM; CHO 5-HT1a Ga15 NFAT-bla reporter, antagonist mode; P08908;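 active = inhibition above the mean of all tested compounds plus 3 SD, cut at about 43% in these data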;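 note: receptor stimulated by 5-CT agonist at 100 nM near EC80; beta-lactamase reporter measured by ratiometric fluorescence of a cleavable substrate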
Target sequence (P08908 whole entry, looked up): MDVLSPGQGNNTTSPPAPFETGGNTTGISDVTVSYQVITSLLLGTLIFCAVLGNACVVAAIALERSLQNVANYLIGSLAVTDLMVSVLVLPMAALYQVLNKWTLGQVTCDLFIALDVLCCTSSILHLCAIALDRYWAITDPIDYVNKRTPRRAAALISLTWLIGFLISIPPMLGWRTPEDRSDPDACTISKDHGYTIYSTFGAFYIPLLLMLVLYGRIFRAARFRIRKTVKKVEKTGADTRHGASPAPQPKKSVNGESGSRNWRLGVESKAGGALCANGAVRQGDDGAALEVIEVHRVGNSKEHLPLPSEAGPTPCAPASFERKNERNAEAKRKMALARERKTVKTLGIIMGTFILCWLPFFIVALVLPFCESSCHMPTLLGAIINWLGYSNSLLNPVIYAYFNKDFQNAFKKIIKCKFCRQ
Jurkat viability – reduces viability or proliferation of Jurkat cells. Jurkat E6.1 viability, ATP luminescence, 48 h. inhibition, % at 4 µM. AID 463. hit rate 1.2% among 56,000;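 active = inhibition above the mean inhibition of all tested compounds plus 3 SD, cut at about 28% in these data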
HTR1E agonist – 5-HT1E (human) receptor agonism | P28566 | CHO 5-HT1E Ga15 NFAT-bla reporter, FRET; 0% DMSO wells, 100% control agonist wells | activation, % at 6 µM | hit rate 0.69% among 65,000;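 active = activation above a set limit, the screen-wide mean activation plus 3 SD, cut at about 8.5% in these data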
5HT1a ag – 5-HT1a (human) receptor agonism | P08908 | CHO 5-HT1a Ga15 NFAT-bla reporter, FRET ratio; 0% basal, 100% maximal reference agonist | activation, % at 10 µM | hit rate 0.56% among 65,000 | AID 567;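 active = activation above the screen-wide mean activation plus 3 SD, cut at about 19% in these data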
5HT1E antag – antagonists of human 5-HT1E serotonin receptor | AID 571 | CHO 5-HT1E Ga15 NFAT-bla reporter, FRET, antagonist | P28566 | hit rate 0.99% among 65,000 | inhibition, % at 6 µM;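 active = inhibition above a set limit, the mean inhibition across every tested compound plus 3 SD, cut at about 29% in these data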;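 note: signal is the 460 over 535 nm emission ratio of beta-lactamase substrate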
HEK293 NFkB inh – lowers PMA/ionomycin-induced NF-kB signal in HEK293 cells; hit rate 0.21% among 62,000; AID 465; HEK-293 NF-kB luciferase reporter, luminescence; inhibition, % at 3 µM;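 active = inhibition above the mean of all tested compounds plus 3 SD, cut at about 40% in these data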
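Material: HEK-293 cells with stable firefly luciferase reporter driven by four HIV NF-kB elements / Also added: PMA plus ionomycin mix as NF-kB-activating stimulus / Compound dosing: 3 µM once, 0.30% DMSO / Times: 1 h pretreatment, 16 h stimulation, 37 °C / Signal: luminescence / Evaluation: per-plate % inhibition versus controls / Benchmarks: DMSO and 10 µM reference inhibitor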
Each line names hits and unclear results; the compound was inactive in the other large screens. In the library only some 3.3% were active in any assay of this set; here they are far more common.

COCCNC(C)C(=O)Nc1ccc(Br)cc1 (stereo not drawn)	none
Cc1ccc(C2=Nc3ccccc3NC(C)(c3ccc(C)o3)C2)o1 (stereo not drawn)	5-HT1A blocker 49, HTR1E agonist 17
N#Cc1c(N)n(C2CCCCC2)c2nc3ccccc3nc12	5HT1a ag 25
O=C(c1ccccc1)N1CCN(CC(O)COCC2CC=CCC2)CC1 (stereo not drawn)	none
Cc1cccc(-c2c3c(=O)n(C)c(=O)n(C)c3c3cccnn23)c1	none
CCN(Cc1ccncc1)S(=O)(=O)c1ccc(C(C)=O)cc1	Jurkat viability 30
COc1cc(OC)c(-c2nn3c(C4CCCCC4)nnc3s2)cc1OC	5HT1E antag 33
Cn1cccc1C(=O)NS(=O)(=O)c1ccccc1Cl	5HT1a ag 25
CC1(CC(=O)O)SC(=O)NC1=O (stereo not drawn)	none
Cc1ccc(N2C(=O)c3ccc(C(=O)N4CCN(c5ccccc5F)CC4)cc3C2=O)cc1	none
O=C(NCC1CCCO1)C1CCN(S(=O)(=O)c2cccc3cccnc23)CC1 (stereo not drawn)	none
O=C(c1ccccc1)N1CCN(CC2CC=CCC2)CC1 (stereo not drawn)	HTR1E agonist 9.2
COc1ccc(C(C)C)cc1S(=O)(=O)NCc1ccccn1	none
Cn1nc(CC(=O)Nc2ccc(N3CCN(C(=O)OC(C)(C)C)CC3)cc2)c2ccccc2c1=O	Jurkat viability 99, HEK293 NFkB inh 45
O=C(NCc1ccccc1)NC1(C(=O)N2CCN(c3ncccn3)CC2)CCCCC1	none
O=c1oc2ccccc2cc1NCc1ccccc1O	Jurkat viability 41
O=C(OCC(=O)N1CCC(Cc2ccccc2)CC1)c1ccc[nH]c1=O	none
CCOc1ccc(N(CC(=O)O)S(=O)(=O)c2ccc(F)cc2)cc1	5HT1a ag 74
CSc1nc2sc3c(c2c2nnnn12)CCCC3	HTR1E agonist 14 (no result: 5-HT1A blocker, Jurkat viability, HEK293 NFkB inh)
CC1=C(C(=O)OC2CCCCC2)C(c2ccco2)C2=C(CC(C)(C)CC2=O)N1 (stereo not drawn)	5HT1E antag 44
CC1CCCN(c2ncnc3c2cnn3-c2ccc(Cl)cc2)C1 (stereo not drawn)	HEK293 NFkB inh 71
CCOc1cc(S(=O)(=O)NCc2ccccn2)c(C)cc1C	5HT1a ag 53
CCC(Oc1ccc2c(c1)C(=O)CC(C)(C)O2)C(=O)NCCN1CCCCCC1 (stereo not drawn)	none
Cc1ccc(NS(=O)(=O)c2cc(C(=O)N3CCOCC3)ccc2C)cc1	none
Cc1cc(C)nc(SCc2nnc(SCc3ccccc3Cl)o2)n1	none
Cc1ccc(C)c(S(=O)(=O)Nc2ccc3scnc3c2)c1	Jurkat viability 92
CSc1nc(N2CCOCC2)c2c3c(sc2n1)CCCC3	5HT1E antag 32
COC(=O)CSc1ncnc2c1sc1nc(-c3ccco3)c3c(c12)CC(C)(C)OC3	none (no result: 5-HT1A blocker, Jurkat viability, HEK293 NFkB inh)
COc1ccc(N(C)S(=O)(=O)c2cccc(C(=O)NC3=NCCS3)c2)cc1	none (no result: Jurkat viability)
CN1CCN(C(=O)c2ccc3c(c2)N(Cc2cccc(Cl)c2)C(=O)c2ccccc2S3=O)CC1 (stereo not drawn)	HTR1E agonist 15
CCC(c1nnnn1C(C)(C)C)N1CCN(c2cc(Cl)ccc2C)CC1 (stereo not drawn)	5-HT1A blocker 44
C[C@H](NC(=O)C1(c2ccccc2)CCN(C(=O)[C@H]2CSCN2C(=O)OC(C)(C)C)CC1)C(=O)O	none
Cc1nn(C)c(C)c1CNC(=O)c1nn2c(c1Cl)NC(c1cccs1)CC2C(F)(F)F (stereo not drawn)	Jurkat viability 41
CCOc1ccc(NC(=O)N2CCN(c3nc4ccccc4s3)CC2)cc1	HTR1E agonist 17
CCN(C1CCCCC1)S(=O)(=O)c1ccc(S(=O)(=O)NCCc2ccncc2)cc1	none
O=S(=O)(c1ccccc1)N1CCN(c2nnnn2-c2ccccc2)CC1	none (no result: Jurkat viability)
CC(O)CN(Cc1cccc(Cl)c1)CC(C)O (stereo not drawn)	none
Cc1ccccc1OCc1nc(-c2ccc(NC(=O)c3ccco3)cc2)no1	none (no result: Jurkat viability)
CCn1c(C(=O)N2CCC(C(=O)NCc3ccc4c(c3)OCO4)CC2)cc2sccc21	5HT1a ag 20
CCC(C(=O)NC1CCCC1)N(Cc1ccco1)C(=O)Cn1nnc(-c2ccc(C)cc2)n1 (stereo not drawn)	HTR1E agonist 9.0
